Yeast life ext – compounds extending yeast replicative lifespan, primary screen, S. cerevisiae, OD615 | S. cerevisiae growth with nicotinamide; deaD strain in restrictive glucose medium | inhibition of the nicotinamide effect, % at 10 µM | hit rate 0.68% among 130,000 | AID 775, 2007;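 active = inhibition above a set limit, placed 3 SD over the median of all compounds, cut at about 26% in these data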;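 also: 0% = nicotinamide-treated wells and 100% = cells grown without nicotinamide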
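System: DeaD-strain S. cerevisiae / Buffer or medium: CSMM-D, restrictive glucose (dextrose) synthetic minimal medium / Probe or stimulus: nicotinamide, 1.5 mM, co-present with compound / Compound: one concentration, 10 µM, DMSO 0.25% / Incubation: 48 h compound exposure at 30 °C, humidified / Technique: optical density (absorbance) at 615 nm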
RAM inhibit – inhibitors of the yeast RAM network, primary screen, dse1pr::URA3 reporter, 5-FOA selection; S. cerevisiae dse1pr::URA3 reporter, 5-FOA growth OD615, 2 d; analog-sensitive cbk1-as2 kinase mutant strain; inhibition, % at 50 µM; hit rate 1.8% among 190,000;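 active = inhibition above a set limit, 3 SD over mean compound inhibition, cut at about 8.4% in these data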;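 also: 0% = DMSO-only wells with no growth and 100% = 10 µM 1-NA-PP1 full growth; inhibition rescues growth on 5-FOA so higher OD means more RAM inhibition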
WT yeast gro inh – growth inhibition of WT strain, primary screen, mitochondrial fusion inhibitor project, WT and mutant strains, chemical genetic; mitochondrial fusion phenotypic screen; inhibition, % at 10 µM; hit rate 2.1% among 190,000; AID 1362, 2008; in the data active = inhibition above about 58%; tested in S. cerevisiae
Cl transport mod – KCC2 cotransporter modulators, thallium flux, primary screen, cell-based, HEK293 KCC2, FluoZin-2 fluorescence, MLSMR; AID 1456, 2008; B-score of Tl+ flux slope (higher = more flux/activation; lower = inhibition) at 10 µM; hit rate 2.2% among 190,000; KCC2 cells, thallium flux FluoZin-2 fluorescence;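 active = thallium flux slope and its plate-corrected score both differing from the plate sample mean at a set confidence after two filtering rounds, in either direction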;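 also: slope of fluorescence scaled to starting intensity during 10 to 20 s after thallium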
Target sequence (Q9H2X9 whole entry, looked up): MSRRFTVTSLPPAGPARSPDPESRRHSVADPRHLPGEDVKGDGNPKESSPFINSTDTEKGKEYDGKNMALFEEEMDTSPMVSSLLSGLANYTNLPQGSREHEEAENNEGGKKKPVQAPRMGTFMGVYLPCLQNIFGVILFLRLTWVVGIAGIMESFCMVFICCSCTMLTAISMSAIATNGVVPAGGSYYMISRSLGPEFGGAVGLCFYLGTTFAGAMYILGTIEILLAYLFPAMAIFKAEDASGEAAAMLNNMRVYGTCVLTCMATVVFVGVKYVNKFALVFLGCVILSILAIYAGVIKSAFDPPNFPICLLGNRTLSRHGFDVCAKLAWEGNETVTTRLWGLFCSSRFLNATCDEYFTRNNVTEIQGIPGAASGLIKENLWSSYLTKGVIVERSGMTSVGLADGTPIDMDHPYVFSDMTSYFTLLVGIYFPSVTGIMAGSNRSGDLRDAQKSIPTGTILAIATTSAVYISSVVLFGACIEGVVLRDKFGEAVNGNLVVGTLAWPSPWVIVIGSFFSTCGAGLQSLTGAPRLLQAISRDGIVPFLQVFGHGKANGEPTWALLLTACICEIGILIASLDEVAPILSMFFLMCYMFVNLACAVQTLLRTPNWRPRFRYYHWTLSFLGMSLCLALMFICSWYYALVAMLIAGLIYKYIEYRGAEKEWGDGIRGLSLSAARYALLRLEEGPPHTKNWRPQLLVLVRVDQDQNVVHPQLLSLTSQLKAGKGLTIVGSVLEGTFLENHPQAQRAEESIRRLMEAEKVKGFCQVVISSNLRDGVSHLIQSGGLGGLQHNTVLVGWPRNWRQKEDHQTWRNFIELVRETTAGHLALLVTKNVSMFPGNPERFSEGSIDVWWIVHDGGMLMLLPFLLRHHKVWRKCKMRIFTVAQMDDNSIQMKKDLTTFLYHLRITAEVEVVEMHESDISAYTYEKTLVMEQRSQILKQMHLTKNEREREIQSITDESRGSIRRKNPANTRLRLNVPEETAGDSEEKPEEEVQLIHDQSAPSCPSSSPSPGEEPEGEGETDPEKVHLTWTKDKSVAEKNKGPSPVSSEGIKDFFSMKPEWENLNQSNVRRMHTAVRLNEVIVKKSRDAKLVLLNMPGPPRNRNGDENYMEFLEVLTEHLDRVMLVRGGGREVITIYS
BB579 growth dn – growth inhibitors of yeast BB579 in restrictive medium, primary screen, yeast lifespan-shortening project, S. cerevisiae. OD615, 48 h. inhibition, % at 10 µM. hit rate 0.51% among 140,000. AID 804, 2007;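 active = inhibition above a set limit, 3 SD over the mean compound inhibition, cut at about 44% in these data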
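System: Saccharomyces cerevisiae DeaD strain BB579, replicative lifespan model yeast | Buffer or medium: Restrictive glucose-based CSMM-D medium | Times: 4 h preincubation and 48 h exposure at 30 °C | Detection: OD615 turbidity measurement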
RAM 5-FOA – 5-FOA growth of efflux-deficient control yeast, dose response, counter-screen for RAM network inhibitor project, S. cerevisiae, OD615 | shares compounds with RAM inhibit | S. cerevisiae efflux-deficient reporter strain, 5-FOA growth OD615, 2 days | max inhibition, % | 1,200 tested, under 10 active | AID 1305, 2008; call rule not given here;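 also: plate controls were vehicle for no effect and reference inhibitor for full effect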
Starred values were filed as active, the others as inactive. The list is not random: actives were taken first. Their share in the collection is about 5.5%.

Results for O=C(COC(=O)c1cc(=O)[nH]c(=O)[nH]1)Nc1cccc(S(=O)(=O)N2CCCCC2)c1 ?
RAM inhibit: 2.0; WT yeast gro inh: -24.2; Cl transport mod: 0.161

Results for O=C(CSc1ccc2ccccc2n1)c1ccccc1 ?
Cl transport mod: -0.909

How did CCCCNc1n[n+](C)c(-c2cccc(C)c2)s1 do in these assays?
Cl transport mod: 0.676

Results for COc1ccc(/C=C/C(=O)c2ccccc2)cc1COc1ccc(F)cc1 ?
Yeast life ext: -11.3; RAM inhibit: 18.8*; WT yeast gro inh: -8.5; Cl transport mod: 1.74; BB579 growth dn: -51.7; RAM 5-FOA: 5.9

What do the screens show for `CC(C)[C@H](NS(=O)(=O)c1ccccc1)C(=O)OCC(=O)Nc1ccccc1Sc1ccccc1`?
Yeast life ext: 10.6; RAM inhibit: 14.9*; WT yeast gro inh: 44.0; Cl transport mod: -0.533; BB579 growth dn: -24.4; RAM 5-FOA: 5.6

How did Cc1cc(C)n(-c2ccc(C(=O)Oc3ccc4c(c3)OCO4)cc2)n1 do in these assays?
Yeast life ext: -6.6; RAM inhibit: 12.6*; WT yeast gro inh: 12.2; Cl transport mod: 0.116; BB579 growth dn: -47.3; RAM 5-FOA: 3.2

What do the screens show for `Nc1ncnc(Sc2ccccc2)c1[N+](=O)[O-]`?
Yeast life ext: -8.4; RAM inhibit: 72.5*; WT yeast gro inh: -8.5; Cl transport mod: -0.222; BB579 growth dn: -26.0; RAM 5-FOA: 3.8

What do the screens show for `COc1ccc(C2Nc3cc(OC)ccc3-n3cccc32)cc1` (configuration not stated)?
Cl transport mod: 0.242

How did COc1cc(/C=N/NC(=O)c2nc3ccccn3c2C)cc(OC)c1O do in these assays?
RAM inhibit: 4.2; WT yeast gro inh: -5.5; Cl transport mod: 0.013

What do the screens show for `COc1cc2cc(CN(Cc3cccnc3)C(=O)Nc3ccccc3F)c(=O)[nH]c2cc1OC`?
RAM inhibit: -0.2; WT yeast gro inh: -10.4; Cl transport mod: -0.569

How did CN(C)CCNc1oc(COc2ccc(-c3ccccc3)cc2)nc1C#N do in these assays?
Yeast life ext: -11.0; RAM inhibit: 0.9; WT yeast gro inh: 4.6; Cl transport mod: -1.31; BB579 growth dn: -1.6

What do the screens show for `Cc1ccc(-c2cccc(OC(=O)c3ccccc3F)c2)cc1`?
Yeast life ext: -0.1; RAM inhibit: 14.5*; WT yeast gro inh: -9.8; Cl transport mod: 0.646; BB579 growth dn: -28.9; RAM 5-FOA: 2.9

How did CCc1ccc(N/C(SCc2cccc(F)c2)=C(/C#N)C(=O)NCc2ccco2)cc1 do in these assays?
Yeast life ext: 6.7; RAM inhibit: 16.5*; WT yeast gro inh: 21.2; BB579 growth dn: -19.6; RAM 5-FOA: 5.1

Assay outcomes from PubChem BioAssay.
